Reference: ChEMBL document CHEMBL3352291, “Synthesis and structure-activity relationship of thiobarbituric acid derivatives as potent inhibitors of urease” (Bioorg Med Chem, 2014)

Assay: Inhibition of Bacillus pasteurii urease using urea substrate assessed as reduction in ammonia production after 15 mins by indophenol's method
Design: species or system Sporosarcina pasteurii
Summary of the method: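 One unit of B. pasteurii urease in buffer containing 100 mM urea, incubated with test compound (added as 1 mM solution) at 30 °C for 15 min. Ammonia was measured by the indophenol method: phenol reagent and alkali reagent were added, and the increase in absorbance at 630 nm was read after 50 min on a plate reader.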

Going from O=C1NC(=S)NC(=O)C1=Cc1c[nH]c2ccccc12 to Nc1ccccc1C=C1C(=O)NC(=S)NC1=O, the IC50 falls from 171 µM to 32.3 µM (5.3-fold). The second is the more potent here.

Going from CN(C)c1ccc(C=C2C(=O)NC(=S)NC2=O)cc1 to CSc1ccc(C=C2C(=O)NC(=S)NC2=O)cc1, the IC50 falls from 58.5 µM to 18.1 µM (3.2-fold). The second is the more potent here.

O=C1NC(=S)NC(=O)C1=Cc1ccc(O)cc1O and O=C1NC(=S)NC(=O)C1=Cc1ccc(O)c(O)c1O are within 1.5-fold of each other in IC50: 32.1 µM for the first, 25.2 µM for the second.

Going from O=C1NC(=S)NC(=O)C1=Cc1ccc(O)c(O)c1 to COc1ccc(C=C2C(=O)NC(=S)NC2=O)cc1O, the IC50 rises from 1.61 µM to 22.8 µM (14-fold).

COc1cc(C=C2C(=O)NC(=S)NC2=O)cc(OC)c1O and COc1cc(C=C2C(=O)NC(=S)NC2=O)cc(I)c1O are within 1.5-fold of each other in IC50: 46.5 µM for the first, 42.5 µM for the second.

COc1cc(Br)c(C=C2C(=O)NC(=S)NC2=O)cc1OC and COc1cc(C=C2C(=O)NC(=S)NC2=O)c(OC)cc1Br are within 1.5-fold of each other in IC50: 47.3 µM for the first, 43.3 µM for the second.

O=C1NC(=S)NC(=O)C1=Cc1cccs1 and O=C1NC(=S)NC(=O)C1=Cc1ccncc1 are within 1.5-fold of each other in IC50: 21.5 µM for the first, 16 µM for the second.

Going from O=C1NC(=S)NC(=O)C1=Cc1c(Cl)c2cc(Br)ccc2oc1=O to Cc1ccc(C=C2C(=O)NC(=S)NC2=O)o1, the IC50 falls from 62.8 µM to 18.2 µM (3.5-fold).

First: Cc1cccc(C=C2C(=O)NC(=S)NC2=O)n1
Second: Cc1ccccc1C=C1C(=O)NC(=S)NC1=O
The IC50 of the first is 2.6-fold lower: 16 µM for the first, 42.1 µM for the second.

Compared with O=C1NC(=S)NC(=O)C1C=C1c2ccccc2Cc2ccccc21, O=C1NC(=S)NC(=O)C1=Cc1c(O)ccc2ccccc12 is 6.4-fold lower in IC50: 137 µM for the first, 21.4 µM for the second.

Going from O=C1NC(=S)NC(=O)C1=Cc1cc(Cl)cc(Cl)c1O to O=C1NC(=S)NC(=O)C1=Cc1cc(Br)c(O)c(Br)c1, the IC50 falls from 50.3 µM to 10.6 µM (4.7-fold). The second is the more potent here.

First: O=C1NC(=S)NC(=O)C1=Cc1ccc(C=C2C(=O)NC(=S)NC2=O)cc1
Second: CCOc1ccc(C=C2C(=O)NC(=S)NC2=O)cc1
The IC50 of the first is 4.4-fold lower: 6.7 µM for the first, 29.4 µM for the second.

Going from COc1cccc(C=C2C(=O)NC(=S)NC2=O)c1O to COc1ccc(O)c(C=C2C(=O)NC(=S)NC2=O)c1, the IC50 rises from 19.2 µM to 32.7 µM (1.7-fold).

COc1ccc(C=C2C(=O)NC(=S)NC2=O)cc1OC and NC(N)=S [THIOUREA] are within 1.5-fold of each other in IC50: 14.3 µM for the first, 21 µM for the second.
